The text below walks through data of ChEMBL document CHEMBL2177094, “Structure dependence of long-chain [18F]fluorothia fatty acids as myocardial fatty acid oxidation probes” (J Med Chem, 2012).

Format in all cases: ADME, organism-based
In series [1] the test system is Liver. The series can be described thus: Biodistribution in overnight fasted Sprague-Dawley rat liver organic fraction at 0.7 to 1.4 MBq, iv preincubated with POCA for 2 hrs before compound administration measured at 30 mins post treatment by Folch-type extraction method. The note with it: in vivo, 0.5 h. The gist of the method:
(§1)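 Female Sprague-Dawley rats, fasted overnight, under isoflurane (3.5% induction, 1.5% maintenance). [18F] tracer in 0.5–1.0% BSA/saline was given by tail vein. POCA group: 30 mg/kg i.p. 120 min before tracer. About 0.5 g tissue was homogenized and sonicated in chloroform/methanol (2:1) at 0 °C, then 40% urea and 5% H2SO4 were added and spun 10 min at 1,800 g. Aqueous, organic and pellet fractions were counted as % of total.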

Another series has as its system Blood. The series can be described thus: Drug uptake in overnight fasted Sprague-Dawley rat blood at 0.7 to 1.4 MBq, iv at 120 mins. Conditions: in vivo, 2 h. The gist of the method: (§2)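 Overnight-fasted female Sprague-Dawley rats under isoflurane received the [18F] tracer in 0.5–1.0% BSA/saline by tail vein. POCA group: 30 mg/kg i.p. 2 h before tracer. Tissues were excised at 30 or 120 min, weighed and gamma-counted with decay correction. Uptake = % dose kg/g, i.e. CPM tissue × body wt (kg) × 100 / (tissue wt (g) × CPM dose). n = 5–6.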

For series [2], the system named is Brain. The experiment in a line: Drug uptake in overnight fasted Sprague-Dawley rat brain at 0.7 to 1.4 MBq, iv preincubated with POCA for 2 hrs before compound administration measured at 120 mins post treatment. Conditions: in vivo. The gist of the method: as §2
The subject of series [3] is Muscle tissue. The series can be described thus: Biodistribution in overnight fasted Sprague-Dawley rat muscle pellet fraction at 0.7 to 1.4 MBq, iv at 120 mins by Folch-type extraction method. The note with it: in vivo, 2 h. The gist of the method: as §1
Series [4] relates to Brain. The experiment in a line: Drug uptake in overnight fasted Sprague-Dawley rat brain at 0.7 to 1.4 MBq, iv preincubated with POCA for 2 hrs before compound administration measured at 30 mins post treatment. The note with it: in vivo, 0.5 h. The gist of the method:
as §2

In series [5] the test system is Liver. The series can be described thus: Biodistribution in overnight fasted Sprague-Dawley rat liver pellet fraction at 0.7 to 1.4 MBq, iv preincubated with POCA for 2 hrs before compound administration measured at 30 mins post treatment by Folch-type extraction method. Conditions: in vivo, 0.5 h. The gist of the method:
as §1

The subject of series [6] is Heart. The experiment in a line: Drug uptake in overnight fasted Sprague-Dawley rat heart at 0.7 to 1.4 MBq, iv preincubated with POCA for 2 hrs before compound administration measured at 30 mins post treatment. Conditions: in vivo, 0.5 h. The gist of the method:
(§3)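 Female rats fasted overnight, under isoflurane (3.5% induction, 1.5% maintenance). 18F-labelled tracer formulated in 0.5–1.0% BSA/saline, injected via tail vein. Tissues harvested at 30 or 120 min, weighed, gamma-counted, decay-corrected. Uptake expressed as % dose kg/g, i.e. tissue CPM × body wt (kg) × 100 / (tissue wt (g) × dose CPM). POCA groups received 30 mg/kg i.p. 2 h before tracer. n = 5–6.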

Series [7] relates to Liver. The experiment in a line: Biodistribution in overnight fasted Sprague-Dawley rat liver organic fraction at 0.7 to 1.4 MBq, iv at 30 mins by Folch-type extraction method. The note with it: in vivo, 0.5 h. The gist of the method: as §1
Series [8] relates to Heart. The series can be described thus: Biodistribution in overnight fasted Sprague-Dawley rat heart aqueous fraction at 0.7 to 1.4 MBq, iv at 30 mins by Folch-type extraction method. The note with it: in vivo, 0.5 h. The gist of the method:
as §1

Series [9] concerns Muscle tissue. The series can be described thus: Drug uptake in overnight fasted Sprague-Dawley rat muscle at 0.7 to 1.4 MBq, iv at 30 mins. The note with it: in vivo, 0.5 h. The gist of the method:
as §3

For series [10], the system named is Liver. The series can be described thus: Biodistribution in overnight fasted Sprague-Dawley rat liver aqueous fraction at 0.7 to 1.4 MBq, iv at 30 mins by Folch-type extraction method. Conditions: in vivo, 0.5 h. The gist of the method: as §1
For series [11], the system named is Heart. The series can be described thus: Ratio of drug uptake in overnight fasted Sprague-Dawley rat heart at 0.7 to 1.4 MBq, iv at 30 mins to drug uptake in overnight fasted Sprague-Dawley rat heart at 0.7 to 1.4 MBq, iv preincubated with POCA for 2 hrs before compound administration measured at 30 mins post treatment. Conditions: in vivo, 0.5 h. The gist of the method: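 Ratio of heart uptake (% dose kg/g) 30 min after tail-vein tracer in fasted control rats to that in rats given POCA 30 mg/kg i.p. 2 h before tracer. Tissue radioactivity was decay-corrected and weight-normalized.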

Series [12] concerns Muscle tissue. The series can be described thus: Biodistribution in overnight fasted Sprague-Dawley rat muscle organic fraction at 0.7 to 1.4 MBq, iv preincubated with POCA for 2 hrs before compound administration measured at 30 mins post treatment by Folch-type extraction method. The note with it: in vivo, 0.5 h. The gist of the method:
as §1

Series [13] deals with Liver. The series can be described thus: Biodistribution in overnight fasted Sprague-Dawley rat liver aqueous fraction at 0.7 to 1.4 MBq, iv preincubated with POCA for 2 hrs before compound administration measured at 120 mins post treatment by Folch-type extraction method. The note with it: in vivo. The gist of the method: as §1
Series [14] concerns Muscle tissue. The series can be described thus: Ratio of drug uptake in overnight fasted Sprague-Dawley rat muscle at 0.7 to 1.4 MBq, iv preincubated with POCA for 2 hrs before compound administration measured at 120 mins post treatment to drug uptake in overnight fasted Sprague-Dawley rat muscle at 0.7 to 1.4 MBq, iv at 120 mins. Conditions: in vivo. The gist of the method: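 Ratio of skeletal muscle uptake (% dose kg/g) 120 min after tail-vein tracer in rats given POCA 30 mg/kg i.p. 2 h beforehand to that in fasted control rats. Radioactivity was decay-corrected and normalized to tissue and body weight.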

In series [15] the test system is Heart. The series can be described thus: Metabolic stability in overnight fasted Sprague-Dawley rat heart at 9 to 11 MBq, iv measured at 55 to 115 mins by microPET analysis. The note with it: in vivo.

Each structure is given as a SMILES string.

Regarding `O=C(O)CCSCCCCCCCCCCCCCC[18F]`, the Drug uptake in the series on Liver [1] came to 51.76%; in the series on Blood, 0.0098 %IDKg/g; with Brain [2], 0.031 %IDKg/g; in the series with Muscle tissue [3], 39.51%; with Brain [4], 0.0385 %IDKg/g; with Liver [5] it was 16.53%. The Drug uptake came out at 0.1814 %IDKg/g with Heart [6]; 51.66% in the series on Liver [7]; 3.97% in the series with Heart [8]; 0.0303 %IDKg/g in the series on Muscle tissue [9]; 15.36% in the series with Liver [10]; 47.15% with Muscle tissue [12]. The Drug uptake in the series on Liver [13] was determined as 10.23%. In addition, in the series on Heart [11], the Ratio stood at 1.7.
`O=C(O)CCCCSCCCCCCCCCCCC[18F]`: the Drug uptake with Liver [1] is on record as 54.88%; in the series on Blood, 0.0241 %IDKg/g; with Brain [2] it was 0.0519 %IDKg/g; in the series on Muscle tissue [3], 42.06%; with Brain [4], 0.0879 %IDKg/g; in the series with Liver [5] it was 34.35%. The Drug uptake with Heart [6] came out at 0.3331 %IDKg/g; in the series on Liver [7], 45.61%; with Heart [8], 4.02%; in the series with Muscle tissue [9] it was 0.039 %IDKg/g; with Liver [10], 9.65%; in the series with Muscle tissue [12], 43.43%. This compound yielded a Drug uptake in the series on Liver [13] of 7.45%. Further, the Ratio with Muscle tissue [14] was 2.2.
Consider `O=C(O)CCSCCCC/C=C\CCCCCCCC[18F]`, for which the Drug uptake with Liver [1] is 58.8%; in the series with Blood it was 0.0185 %IDKg/g; with Brain [2], 0.0206 %IDKg/g; in the series on Muscle tissue [3], 67.95%; in the series on Brain [4] it was 0.0368 %IDKg/g; in the series with Liver [5] it was 24.88%. Moreover, the Drug uptake is reported as 0.1155 %IDKg/g in the series with Heart [6]; 19.87% in the series on Liver [7]; 2.86% in the series on Heart [8]; 0.0201 %IDKg/g in the series with Muscle tissue [9]; 8.43% with Liver [10]; 43.19% in the series with Muscle tissue [12]. For the same compound, in the series with Liver [13], the Drug uptake is reported as 8.1%. Further, in the series with Heart [15], the Stability entry is listed as “Stable”.
For the compound `O=C(O)CCSCCCCCCCCCCCC[18F]`, the Drug uptake is recorded as 41.68% with Liver [1]; 0.0105 %IDKg/g with Blood; 0.0578 %IDKg/g in the series with Brain [2]; 49.81% with Muscle tissue [3]; 0.04879 %IDKg/g with Brain [4]; 38.07% in the series on Liver [5]. The Drug uptake in the series on Heart [6] came to 0.0792 %IDKg/g; with Liver [7], 48.25%; in the series on Heart [8], 2.63%; in the series with Muscle tissue [9] it was 0.031 %IDKg/g; in the series on Liver [10], 13.52%; with Muscle tissue [12], 42.23%. The compound further came in with a Drug uptake in the series with Liver [13] of 11.52%. For the same compound, the Ratio with Muscle tissue [14] stood at 2.7.
